Test results published in ChEMBL document CHEMBL4382237, “Design, Synthesis, and Biological Evaluation of 2-Nitroimidazopyrazin-one/-es with Antitubercular and Antiparasitic Activity” (J Med Chem, 2018).
Values after ≈ are worked out from the molar mass of the structure shown.

How the values were obtained:
Clostridioides difficile = assay: Antibacterial activity against Clostridium difficile 630 ATCC BAA-1382 by broth microdilution assay; type: functional
How it was run: (§1)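 Broth microdilution run essentially per an earlier report. MIC taken as the lowest concentration with no visible growth. Replicates typically agreed within one 2-fold dilution. The median MIC is reported, with a range where the median fell between two tested concentrations.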

Giardia intestinalis = assay: Antiparasitic activity against Giardia lamblia WB trophozoites after 24 to 48 hrs by CellTiter-Glo luminescent cell viability assay; conditions: Giardia duodenalis
[1] = test system: Mycobacterium tuberculosis; assay: Antibacterial activity against non-replicating Mycobacterium tuberculosis H37Rv after 5 days under hypoxic condition by resazurin dye-based fluorescence assay; type: functional; conditions: 120 h
How it was run: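 Same H37Rv inoculum (OD600 0.001, ~2 x 10^4 CFU/mL) in 7H9S with serially diluted compound. Plates held 5 days at 0.1% oxygen, then resazurin plus Tween-80 added.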

Entamoeba histolytica = assay: Antiparasitic activity against Entamoeba histolytica HM-1:IMSS trophozoites after 24 to 48 hrs by CellTiter-Glo luminescent cell viability assay; type: functional, organism-based
How it was run: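 Axenic trophozoites were kept in TYI-S-33 with penicillin (100 U/mL) and streptomycin (100 µg/mL) and harvested in log phase. 5000 parasites per well were exposed to a final 8-point two-fold series of 0.39–50 µM, from 10 mM DMSO stocks. Plates were incubated 24–48 h at 37 °C under anaerobic conditions. ATP luminescence viability was read in triplicate. Percent inhibition is given at the highest concentration tested.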

[2] = test system: Trypanosoma brucei brucei; assay: Antiparasitic activity against bloodstream form of Trypanosoma brucei brucei strain 427 after 48 hrs by resazurin dye-based assay; type: functional, organism-based; conditions: strain 427, 48 h
Escherichia coli = assay: Antibacterial activity against Escherichia coli ATCC 25922 by broth microdilution assay; type: functional; how it was run: as §1
Staphylococcus aureus = assay: Antibacterial activity against methicillin-resistant Staphylococcus aureus ATCC […] by broth microdilution assay; type: functional
Candida albicans = assay: Antifungal activity against Candida albicans ATCC 90028 by broth microdilution assay; type: functional; how it was run: as §1
Pseudomonas aeruginosa = assay: Antibacterial activity against Pseudomonas aeruginosa ATCC 27853 by broth microdilution assay; type: functional; how it was run: as §1
Klebsiella pneumoniae = assay: Antibacterial activity against Klebsiella pneumoniae 700603 by broth microdilution assay; type: functional; how it was run: as §1
Acinetobacter baumannii = assay: Antibacterial activity against Acinetobacter baumannii ATCC 19606 by broth microdilution assay; type: functional; conditions: ATCC 19606 = CIP 70.34 = JCM 6841; how it was run: as §1
Cryptococcus neoformans = assay: Antifungal activity against Cryptococcus neoformans H99 ATCC […] broth microdilution assay; type: functional; conditions: var. grubii H99 ATCC 208821; how it was run: as §1
[3] = test system: Mycobacterium tuberculosis; assay: Antibacterial activity against Mycobacterium tuberculosis H37Rv after 5 days under normoxic condition by resazurin dye-based fluorescence assay; type: functional, organism-based
How it was run: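 H37Rv grown in 7H9/ADC/glycerol/Tyloxapol to mid-exponential phase, diluted to OD600 0.001 (~2 x 10^4 CFU/mL) in 7H9S with serially diluted compound. Incubated 5 days at 37 °C, then resazurin and Tween-80 added. Fluorescence (ex 530/em 590 nm) read after 24 h, normalised to no-drug and no-bacteria wells.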

HEK293 = assay: Cytotoxicity against HEK293 cells after 24 hrs by resazurin dye-based fluorescence assay; type: cell-based; conditions: human, hek293, 24 h
How it was run: (§2)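 HEK293 (3000/well) and HepG2 (5000/well) were grown 24 h in DMEM with 10% FBS at 37 °C, 5% CO2. Cells were then exposed 24 h to a dilution series up to 100 µM (0.5% DMSO). 5 µM resazurin was added for 2 h, read at ex 560/em 590. 1% Triton X-100 served as lysis control. CC50 was derived from the curves.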

HepG2 = assay: Cytotoxicity against human HepG2 cells after 24 hrs by resazurin dye-based fluorescence assay; type: cell-based; conditions: hepg2, 24 h; how it was run: as §2

Row | Structure (SMILES) | MIC (Clostridioides difficile) | IC50 (Giardia intestinalis) | MIC [1] | IC50 (Entamoeba histolytica; read-out: IC50) | IC50 ([2]; read-out: IC50) | IC50 ([2]; read-out: pIC50 (converted)) | IC50 (Giardia intestinalis; read-out: pIC50 (converted)) | IC50 (Entamoeba histolytica; read-out: pIC50 (converted)) | also measured
1 | NC(=O)c1nc([N+](=O)[O-])cn1Cc1ccc(OC(F)(F)F)cc1 | > 64 µg/mL | 4.1 to 50 µM | > 32 µg/mL | > 25 µM | – | – | – | – | –
2 | Cc1ccc(CNC(=O)c2nc([N+](=O)[O-])c[nH]2)cc1 | 4 to 16 µg/mL (≈ 15.4 to 61.5 µM) | 0.2 to 0.5 µM | > 32 µg/mL | 2.2 to 4.5 µM | – | – | – | – | –
3 | Cc1ncc([N+](=O)[O-])n1CCO [METRONIDAZOLE] | 0.5 µg/mL (≈ 2.92 µM) | 7.2 µM | > 32 µg/mL | 4.3 µM | > 40 µM | > 39.8 µM | 7.94 µM | 3.98 µM | –
4 | Cc1cn2cc([N+](=O)[O-])nc2c(=O)n1CCO | – | > 50 µM | > 32 µg/mL | > 50 µM | 4.6 µM | 5.01 µM | > 50.1 µM | > 50.1 µM | –
5 | O=c1c2nc([N+](=O)[O-])cn2ccn1CCO | – | > 50 µM | – | – | – | – | > 50.1 µM | – | MIC (Escherichia coli): > 32 µg/mL; MIC (Staphylococcus aureus): > 32 µg/mL; MIC (Candida albicans): > 32 µg/mL; MIC (Pseudomonas aeruginosa): > 32 µg/mL; MIC (Klebsiella pneumoniae): > 32 µg/mL; MIC (Acinetobacter baumannii): > 32 µg/mL; MIC (Cryptococcus neoformans): > 32 µg/mL
6 | Cc1cn2cc([N+](=O)[O-])nc2c(=O)n1Cc1cccc(OC(F)(F)F)c1 | – | 2.8 µM | > 32 µg/mL | 16 µM | 1.1 µM | 1.26 µM | 2.51 µM | 15.8 µM | MIC [3]: >32 µg/mL
7 | O=c1c2nc([N+](=O)[O-])cn2cc(-c2ccccc2)n1CCO | – | 38 µM | > 32 µg/mL | > 50 µM | – | – | 39.8 µM | > 50.1 µM | CC50 (HEK293): > 75 µM; CC50 (HepG2): > 75 µM
8 | NC(=O)c1nc([N+](=O)[O-])cn1Cc1cccc(OC(F)(F)F)c1 | > 64 µg/mL | 4.1 to 50 µM | > 32 µg/mL | > 25 µM | – | – | – | – | –
9 | NC(=O)c1nc([N+](=O)[O-])cn1Cc1ccccc1 | > 64 µg/mL | 4.1 to 50 µM | > 32 µg/mL | > 25 µM | – | – | – | – | –
10 | CCOC(=O)c1nc([N+](=O)[O-])cn1Cc1ccc(OC(F)(F)F)cc1 | 16 to 64 µg/mL (≈ 44.5 to 178 µM) | 2.7 to 7.5 µM | > 32 µg/mL | 10 to 45 µM | – | – | – | – | –
11 | O=[N+]([O-])c1cn2cc(-c3ccccc3)nc(OCCO)c2n1 | – | 5.2 µM | > 32 µg/mL | > 50 µM | 1.1 µM | 1 µM | 5.01 µM | > 50.1 µM | –
12 | Cc1ccc(COc2nc(C)c(C)n3cc([N+](=O)[O-])nc23)cc1 | – | 5.8 µM | > 32 µg/mL | > 50 µM | 2.2 µM | 2.51 µM | 6.31 µM | > 50.1 µM | MIC [3]: >32 µg/mL
13 | NNC(=O)c1nc([N+](=O)[O-])cn1Cc1ccc(OC(F)(F)F)cc1 | 16 to 64 µg/mL (≈ 46.3 to 185 µM) | 2.7 to 7.5 µM | > 32 µg/mL | 10 to 45 µM | – | – | – | – | –
14 | O=C(NCc1ccc(F)cc1)c1ncc([N+](=O)[O-])[nH]1 | 4 to 16 µg/mL (≈ 15.1 to 60.6 µM) | 0.2 to 0.5 µM | > 32 µg/mL | 2.2 to 4.5 µM | – | – | – | – | –
15 | Cc1cn2cc([N+](=O)[O-])nc2c(=O)n1Cc1ccccc1OC(F)(F)F | – | 3.3 µM | > 32 µg/mL | 9.1 µM | 2.1 µM | 2 µM | 3.16 µM | 10 µM | MIC [3]: >32 µg/mL
16 | CN(C)C(=O)c1nc([N+](=O)[O-])cn1Cc1ccc(OC(F)(F)F)cc1 | 16 to 64 µg/mL (≈ 44.7 to 179 µM) | 2.7 to 7.5 µM | > 32 µg/mL | 10 to 45 µM | – | – | – | – | –
17 | O=C(NCc1ccccc1)c1nc([N+](=O)[O-])c[nH]1 | 4 to 16 µg/mL (≈ 16.2 to 65 µM) | 0.2 to 0.5 µM | > 32 µg/mL | 2.2 to 4.5 µM | – | – | – | – | –
